Measurements reported in ChEMBL document CHEMBL3232885, “Synthesis, characterization and pharmacological screening of some novel 5-imidazopyrazole incorporated polyhydroquinoline derivatives” (Eur J Med Chem, 2014).
≈ marks a conversion by molar mass, not a printed value.

Experiments:
[1] = test system: Streptococcus pneumoniae; test: Antibacterial activity against Streptococcus pneumoniae MTCC 1936 assessed as growth inhibition after 24 to 48 hrs by broth microdilution method; assay type: functional
Procedure, shortened: (§1)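 Bacteria were grown in Mueller-Hinton broth with inoculum adjusted to 10⁸ CFU mL⁻¹ by turbidity. Compounds were serially diluted in 2% aqueous DMSO and incubated at 37 °C overnight. Growth was checked by subculture at 24 and 48 h. MIC was taken as the highest dilution with no turbidity after spot subculture.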

[2] = test system: Bacillus subtilis; test: Antibacterial activity against Bacillus subtilis MTCC 441 assessed as growth inhibition after 24 to 48 hrs by broth microdilution method; assay type: functional; procedure, shortened: as §1
[3] = test system: Clostridium tetani; test: Antibacterial activity against Clostridium tetani MTCC 449 assessed as growth inhibition after 24 to 48 hrs by broth microdilution method; assay type: functional
[4] = test system: Escherichia coli; test: Antibacterial activity against Escherichia coli MTCC 443 assessed as growth inhibition after 24 to 48 hrs by broth microdilution method; assay type: functional; procedure, shortened: as §1
[5] = test system: Salmonella typhi; test: Antibacterial activity against Salmonella typhi MTCC 98 assessed as growth inhibition after 24 to 48 hrs by broth microdilution method; assay type: functional, Salmonella enterica subsp. enterica serovar Typhi; settings: Salmonella enterica
[6] = test system: Vibrio cholerae; test: Antibacterial activity against Vibrio cholerae MTCC 3906 assessed as growth inhibition after 24 to 48 hrs by broth microdilution method; assay type: functional
[7] = test system: Candida albicans; test: Antifungal activity against Candida albicans MTCC 227 assessed as growth inhibition after 24 to 48 hrs by broth microdilution method; assay type: functional
Procedure, shortened: (§2)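 Fungal nutrition used Sabouraud Dextrose broth with inoculum at 10⁸ CFU mL⁻¹ by turbidity. Serial compound dilutions were made in 2% DMSO in water. Growth was noted on subculture after 24 and 48 h. MIC was taken as the highest dilution preventing visible turbidity after spot subculture.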

[8] = test system: Aspergillus fumigatus; test: Antifungal activity against Aspergillus fumigatus MTCC 3008 assessed as growth inhibition after 24 to 48 hrs by broth microdilution method; assay type: functional; procedure, shortened: as §2
[9] = test system: Mycobacterium tuberculosis; test: Antitubercular activity against Mycobacterium tuberculosis H37Rv assessed as inhibition of colony formation at 250 ug/mL after 2 to 4 weeks by Lowensteine-Jensen method relative to control; assay type: functional
[10] = test system: Mycobacterium tuberculosis; test: Antitubercular activity against Mycobacterium tuberculosis H37Rv assessed as inhibition of colony formation at 100 ug/mL after 2 to 4 weeks by Lowensteine-Jensen method relative to control; assay type: functional
[11] = test system: Plasmodium falciparum; test: Antimalarial activity against chloroquine/quinine sensitive Plasmodium falciparum assessed as parasite growth inhibition after 48 hrs; assay type: functional, organism-based

Compound | MIC [1] | MIC [2] | MIC [3] | MIC [4] | MIC [5] | MIC [6] | MIC [7] | MIC [8] | inhibition at 250 µg/mL [9] | inhibition at 100 µg/mL [10] | IC50 [11]
Cc1ccc(N2C(N)=C(C(N)=O)C(c3c(C)nn(-c4ccccc4)c3-n3ccnc3)C3=C2CC(C)(C)CC3=O)cc1 (stereo unspecified) | 250 µg/mL (≈ 456 µM) | 250 µg/mL (≈ 456 µM) | 200 µg/mL (≈ 365 µM) | 200 µg/mL (≈ 365 µM) | 200 µg/mL (≈ 365 µM) | 250 µg/mL (≈ 456 µM) | > 1000 µg/mL | 250 µg/mL (≈ 456 µM) | 35% | 30% | 1.02 µg/mL (≈ 1.87 µM)
Cc1nn(-c2ccccc2)c(-n2ccnc2)c1C1C(C#N)=C(N)N(c2ccccc2)C2=C1C(=O)CC(C)(C)C2 (stereo unspecified) | 500 µg/mL (≈ 970 µM) | 250 µg/mL (≈ 485 µM) | 500 µg/mL (≈ 970 µM) | 100 µg/mL (≈ 194 µM) | 125 µg/mL (≈ 242 µM) | 100 µg/mL (≈ 194 µM) | 1000 µg/mL (≈ 1940 µM) | 500 µg/mL (≈ 970 µM) | 33% | 28% | 1.08 µg/mL (≈ 2.1 µM)
COc1ccc(N2C(N)=C(C#N)C(c3c(C)nn(-c4ccccc4)c3-n3ccnc3)C3=C2CC(C)(C)CC3=O)cc1 (stereo unspecified) | 100 µg/mL (≈ 183 µM) | 125 µg/mL (≈ 229 µM) | 100 µg/mL (≈ 183 µM) | 200 µg/mL (≈ 367 µM) | 100 µg/mL (≈ 183 µM) | 250 µg/mL (≈ 458 µM) | 1000 µg/mL (≈ 1830 µM) | 500 µg/mL (≈ 916 µM) | 91% | 88% | 0.086 µg/mL (≈ 0.158 µM)
CCOC(=O)C1=C(N)N(c2cccc(O)c2)C2=C(C(=O)CC(C)(C)C2)C1c1c(C)nn(-c2ccccc2)c1-n1ccnc1 (stereo unspecified) | 200 µg/mL (≈ 346 µM) | 500 µg/mL (≈ 864 µM) | 250 µg/mL (≈ 432 µM) | 200 µg/mL (≈ 346 µM) | 200 µg/mL (≈ 346 µM) | 125 µg/mL (≈ 216 µM) | 250 µg/mL (≈ 432 µM) | 1000 µg/mL (≈ 1730 µM) | 12% | 9% | 0.072 µg/mL (≈ 0.124 µM)
Cc1nn(-c2ccccc2)c(-n2ccnc2)c1C1C(C(N)=O)=C(N)N(c2ccc(Cl)cc2)C2=C1C(=O)CC(C)(C)C2 (stereo unspecified) | 200 µg/mL (≈ 352 µM) | 200 µg/mL (≈ 352 µM) | 200 µg/mL (≈ 352 µM) | 250 µg/mL (≈ 440 µM) | 250 µg/mL (≈ 440 µM) | 500 µg/mL (≈ 880 µM) | 250 µg/mL (≈ 440 µM) | 1000 µg/mL (≈ 1760 µM) | 75% | 66% | 0.059 µg/mL (≈ 0.104 µM)
Cc1ccc(N2C(N)=C(C#N)C(c3c(C)nn(-c4ccccc4)c3-n3ccnc3)C3=C2CC(C)(C)CC3=O)cc1 (stereo unspecified) | 125 µg/mL (≈ 236 µM) | 100 µg/mL (≈ 189 µM) | 100 µg/mL (≈ 189 µM) | 200 µg/mL (≈ 378 µM) | 62.5 µg/mL (≈ 118 µM) | 250 µg/mL (≈ 472 µM) | 1000 µg/mL (≈ 1890 µM) | 1000 µg/mL (≈ 1890 µM) | 90% | 80% | 1.07 µg/mL (≈ 2.03 µM)
Cc1nn(-c2ccccc2)c(-n2ccnc2)c1C1C(C(N)=O)=C(N)N(c2cccc(O)c2)C2=C1C(=O)CC(C)(C)C2 (stereo unspecified) | 125 µg/mL (≈ 227 µM) | 200 µg/mL (≈ 364 µM) | 200 µg/mL (≈ 364 µM) | 125 µg/mL (≈ 227 µM) | 200 µg/mL (≈ 364 µM) | 200 µg/mL (≈ 364 µM) | 500 µg/mL (≈ 910 µM) | 500 µg/mL (≈ 910 µM) | 84% | 75% | 0.57 µg/mL (≈ 1.04 µM)
Cc1nn(-c2ccccc2)c(-n2ccnc2)c1C1C(C#N)=C(N)N(c2ccc(O)cc2)C2=C1C(=O)CC(C)(C)C2 (stereo unspecified) | 200 µg/mL (≈ 376 µM) | 250 µg/mL (≈ 470 µM) | 500 µg/mL (≈ 941 µM) | 200 µg/mL (≈ 376 µM) | 250 µg/mL (≈ 470 µM) | 250 µg/mL (≈ 470 µM) | 500 µg/mL (≈ 941 µM) | 1000 µg/mL (≈ 1880 µM) | 94% | 94% | 1.23 µg/mL (≈ 2.31 µM)
Cc1nn(-c2ccccc2)c(-n2ccnc2)c1C1C(C#N)=C(N)N(c2ccc(Cl)cc2)C2=C1C(=O)CC(C)(C)C2 (stereo unspecified) | 125 µg/mL (≈ 227 µM) | 200 µg/mL (≈ 364 µM) | 125 µg/mL (≈ 227 µM) | 500 µg/mL (≈ 909 µM) | 500 µg/mL (≈ 909 µM) | 250 µg/mL (≈ 454 µM) | > 1000 µg/mL | 500 µg/mL (≈ 909 µM) | 84% | 76% | 0.073 µg/mL (≈ 0.133 µM)
CCn1cc(C(=O)O)c(=O)c2cc(F)c(N3CCNCC3)cc21 [NORFLOXACIN] | 250 µg/mL (≈ 783 µM) | 25 µg/mL (≈ 78.3 µM) | 25 µg/mL (≈ 78.3 µM) | 50 µg/mL (≈ 157 µM) | 50 µg/mL (≈ 157 µM) | 50 µg/mL (≈ 157 µM) | – | – | – | – | –
O=C(O)c1cn(C2CC2)c2cc(N3CCNCC3)c(F)cc2c1=O [CIPROFLOXACIN] | – | 100 µg/mL (≈ 302 µM) | – | – | 10 µg/mL (≈ 30.2 µM) | 50 µg/mL (≈ 151 µM) | – | – | – | – | –
NYSTATIN | – | – | – | – | – | – | 100 µg/mL | 500 µg/mL | – | – | –
Cc1nn(-c2ccccc2)c(-n2ccnc2)c1C1C(C(N)=O)=C(N)N(c2ccccc2)C2=C1C(=O)CC(C)(C)C2 (stereo unspecified) | 200 µg/mL (≈ 375 µM) | 125 µg/mL (≈ 234 µM) | 125 µg/mL (≈ 234 µM) | 200 µg/mL (≈ 375 µM) | 250 µg/mL (≈ 468 µM) | 250 µg/mL (≈ 468 µM) | 250 µg/mL (≈ 468 µM) | 1000 µg/mL (≈ 1870 µM) | 7% | 4% | 0.62 µg/mL (≈ 1.16 µM)
